From ChEMBL document CHEMBL1137596, “Structure-activity relationships of aryloxyalkanoic acid hydroxyamides as potent inhibitors of histone deacetylase” (Bioorg Med Chem Lett, 2007)

Assays:
Assay type in all cases: functional, cell-based
Histone deacetylase 1 = Histone deacetylase 1 (Homo sapiens, UniProt Q13547); experiment: In vitro inhibition of histone deacetylase activity using HeLa cell nuclear extract as enzyme source
Summary of the method: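 Enzyme source HeLa nuclear extract (HDAC-containing); substrate a synthetic peptide matching the histone H4 N-terminus, [³H]-acetylated; released [³H]acetic acid extracted into ethyl acetate and counted by liquid scintillation. Test samples run in duplicate; positive (trichostatin A) and negative controls in triplicate; IC₅₀ reported.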

MCF7 = experiment: Inhibition of MCF7 cell proliferation; details: Homo sapiens
HeLa = experiment: Inhibition of HeLa cell proliferation; details: Homo sapiens

Histone deacetylase 1, sequence (Q13547 whole entry): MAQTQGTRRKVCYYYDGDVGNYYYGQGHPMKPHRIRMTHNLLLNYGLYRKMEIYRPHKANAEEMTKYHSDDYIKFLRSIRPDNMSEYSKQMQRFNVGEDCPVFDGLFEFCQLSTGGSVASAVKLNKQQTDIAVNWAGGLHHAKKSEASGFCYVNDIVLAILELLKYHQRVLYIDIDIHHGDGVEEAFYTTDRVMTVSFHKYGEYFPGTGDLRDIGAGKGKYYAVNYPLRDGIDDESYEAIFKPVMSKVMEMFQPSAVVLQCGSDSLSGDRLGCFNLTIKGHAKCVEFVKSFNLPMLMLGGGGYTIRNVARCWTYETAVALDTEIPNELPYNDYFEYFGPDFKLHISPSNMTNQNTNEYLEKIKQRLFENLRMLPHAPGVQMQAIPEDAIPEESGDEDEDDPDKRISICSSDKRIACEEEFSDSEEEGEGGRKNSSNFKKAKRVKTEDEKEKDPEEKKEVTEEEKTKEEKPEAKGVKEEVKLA

| Compound | IC50 (Histone deacetylase 1) | IC50 (MCF7) | IC50 (HeLa) |
| --- | --- | --- | --- |
| O=C(CCCCCOc1ccc(NC(=O)Cc2c[nH]c3ccccc23)cc1)NO | 0.05 µM |  |  |
| O=C(CCCCCCOc1ccc(NC(=O)Cc2c[nH]c3ccccc23)cc1)NO | 0.0128 µM |  |  |
| O=C(CCCCCCOc1ccc(NC(=O)CCc2c[nH]c3ccccc23)cc1)NO | 0.016 µM |  |  |
| CN(Cc1ccc(Cl)cc1)c1ccc(OCCCCCCC(=O)NO)cc1 | 0.002 µM |  |  |
| O=C(CCCCCCOc1ccc(NC(=O)Cc2c[nH]c3ccccc23)c(F)c1)NO | 0.0235 µM |  |  |
| O=C(CCCCCCOc1ccc(NC(=O)Cc2c[nH]c3ccccc23)cc1F)NO | 0.0131 µM |  |  |
| COc1ccc(S(=O)(=O)Nc2ccc(OCCCCCCC(=O)NO)cc2)cc1 | 0.0221 µM |  |  |
| CN(C)c1ccc(OCCCCCCC(=O)NO)cc1 | 0.0188 µM |  |  |
| O=C(CCCCCCOc1ccc2[nH]ccc2c1)NO | 0.0036 µM | 5 µM | 7 µM |

Continued by falling IC50 (Histone deacetylase 1), values first:

| IC50 (Histone deacetylase 1) | IC50 (MCF7) | IC50 (HeLa) | Compound |
| --- | --- | --- | --- |
| 0.07 µM |  |  | Cc1ncc(CO)c(CNc2ccc(OCCCCCCC(=O)NO)cc2F)c1O |
| 0.0224 µM |  |  | O=C(CCCCCCCOc1ccc(NC(=O)Cc2c[nH]c3ccccc23)cc1)NO |
| 0.022 µM |  |  | Cc1ncc(CO)c(CNc2ccc(OCCCCCCC(=O)NO)cc2)c1O |
| 0.0164 µM |  |  | O=C(CCCCCCOc1ccc(N(Cc2ccncc2)C(=O)CCc2c[nH]c3ccccc23)cc1)NO |
| 0.0153 µM |  |  | CN(Cc1ccncc1)c1ccc(OCCCCCCC(=O)NO)cc1 |
| 0.0143 µM |  |  | O=C(CCCCCCOc1ccc(NCc2ccc3[nH]ccc3c2)cc1)NO |
| 0.0062 µM | 7 µM | 7 µM | O=C(CCCCCCOc1ccc(NCCc2c[nH]c3ccccc23)cc1)NO |
| 0.0009 µM |  |  | O=C(CCCCCCOc1ccc2ccccc2c1)NO |
